Results on 48 sequences are retold here after the EternaBench riboswitch data.

For the series, the system named is MS2 coat protein. In words: apparent Kd, MS2 coat protein; higher = weaker binding; RNA-MaP array; FMN 200 µM where present. The essentials:
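Green signal from SNAP-549-labelled MS2 coat protein was normalised to red-channel RNA signal and to the median Fmax of control clusters. The protein was titrated from 0.7 or 1.5 nM, doubling to 3 µM, without and then with constant ligand, over designs transcribed by stalled E. coli RNA polymerase on Illumina sequencing-chip clusters, in 100 mM Tris-HCl pH 7.5, 80 mM KCl, 4 mM MgCl2, BSA, DTT, yeast tRNA and Tween-20. The apparent Kd is the median of filtered per-cluster binding-curve fits.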

Where [1] appears, read: designed as: OFF switch for flavin mononucleotide, no ligand.
Setting [2] is: ligand present: flavin mononucleotide, designed as: OFF switch for flavin mononucleotide.
Where [3] appears, read: designed as: ON switch for flavin mononucleotide, no ligand.
Where [4] appears, read: ligand present: flavin mononucleotide, designed as: ON switch for flavin mononucleotide.

As usually defined, the apparent Kd is a dissociation constant that holds for the conditions of the assay. For the sequence “UAUAUACAUGAGGAUCACCCAUGUAAGGAUAUGCAUUAUUAUUAUUAUUAUUAUUAUAGCAGAAGGUACAAUAU”, the “apparent Kd” value is 32.1 nM under setting [1] and 31.3 nM under setting [2].
With “UUCGCACAUGAGGAUCACCCAUGUCAGGAUAUUGUGGUGGGAACAACUGGGAAACGCACGAGAAGGGACACACA”, the “apparent Kd” value turned out to be 36.2 nM under setting [1] and 32.2 nM under setting [2].
With “UGAGGACAUGAGGAUCACCCAUGUAAGGAUAUGCGGAGAGUUUGGAGAGGUUGAGGAGGCAGAAGGUACAGGAU”, the “apparent Kd” value under setting [1] amounted to 89.5 nM and the “apparent Kd” value under setting [2] came out at 58.5 nM.
Turning to “CGAAACAACACAACGAAGCAGGUACCAGAAGGGACGGCGUCACAUGAGGAUCACCCAUGUUGCAGUCAGGAUAUGGGCCAUCCU”, the “apparent Kd” value stood at 33.1 nM under setting [3] and 6.95 nM under setting [4].
Consider “AGAUGGUGAUGUUAUCUUCGUCGGACAUGAGGAUCACCCAUGUAGGAUAUGCUACUAAAAUAGUAGCAGAAGGACAUGUAUCUU”, for which the “apparent Kd” value was 104 nM under setting [1] and 1030 nM under setting [2].
Take “AGGAGUAAAGGGAAUAACAUGAGGAUCACCCAUGUAUGGGAGAGAAGGCAGAUCGGAGGACGAUCUGAGGAUAUUUAAACUCUA”: the “apparent Kd” value reads like this: under setting [3], 72.5 nM; under setting [4], 16.8 nM.
For the sequence “GCGCAUUUAAGAUUUAUAUAAUUGUCAGAAGGUGAAAAGACGACAUGAGGAUCACCCAUGUAAUUCAAGGAUAUGAUUUAGCGC”, the “apparent Kd” value is, setting by setting: under setting [3], 34.3 nM; under setting [4], 13.3 nM.
Consider “CGUUUUUAUGUAGGAUAUGCUUGUGGUAAGAUAGCAGAAGGACAUGAGGAUCACCCAUGUUAAUGAUAGAGAUUUUAUGUUGCG”, for which the “apparent Kd” value came out at 37.9 nM under setting [1] and 50.2 nM under setting [2].
As to “AAACCGUGUGGAGGAUAUGCAGUUGAGGUGAGGCGGCAGCUCUAUACGACAGCAGAAGGCCACAUGAGGAUCACCCAUGUAGGU”, the “apparent Kd” value reads like this: under setting [1], 107 nM; under setting [2], 326 nM.
For “AUCAGCUUGUCAGGAUAUACGUCACUGCGUCAGCAGUGUGGUAAGAUCACAUGAGGAUCACCCAUGUAGAAGGGACGAGCUGAU” the same measures were 12.9 nM and 321 nM.
As to “AAACAUGUCCGAGGAUAUCUGGAAACAUUUUCAAGAGAAGGCGGACAUGAGGAUCACCCAUGUCUCUCCUCAUCAACUACAAAC”, the “apparent Kd” value reads like this: under setting [1], 8.57 nM; under setting [2], 53.2 nM.
The corresponding values for “UUGAGGUAGGAGAAGGACAGAGGCGGAAACACAAACAUGAGGAUCACCCAUGUAGGAUAUCCUACCUAACGAGGAUACCUCAAG” are 14.7 nM and 26.7 nM.
Consider “GAGGCCAAAACAUGAGGAUCACCCAUGUGAGUGGUCCGAAUAUAGGAUAUCCACACGAGAAGUGUGGAGAAGGAUAAUGGCGUC”, for which the “apparent Kd” value under setting [1] came to 321 nM and the “apparent Kd” value under setting [2] was found to be 547 nM.
On to “AAAACACAUGAGGAUCACCCAUGUGAGGAUAUGUUCAUUGUGAGCAAACUUAUGAUGAACAGAAGGCACAUAAA”, for which the “apparent Kd” value runs as follows: under setting [1], 45.5 nM; under setting [2], 50.7 nM.
Consider “CCUCCACAUGAGGAUCACCCAUGUCAGGAUAUCGUGUGCGCGUUUUCGGUCUUUCGCGCGAGAAGGGACGUCUG”, for which the “apparent Kd” value is, setting by setting: under setting [1], 26.9 nM; under setting [2], 30.1 nM.
The corresponding values for “GGAAAACAUGAGGAUCACCCAUGUGAGGAUAUCGAUGUCCAGGGCCUGCUGCGGGACUCGAGAAGGCAGUGGGA” are 41.2 nM and 21.7 nM.
For the sequence “GAGCUAUGAGGAUAUGCAUAUAUGCGGUUUCGUGUGGUACUACAUGAGGAUCACCCAUGUAGAAGGCGUGGCAG”, the “apparent Kd” value reads like this: under setting [1], 16 nM; under setting [2], 17.5 nM.
In the case of “GGUCGCAAGUAAGGAUAUGCAUAUGAAACAUAUGCAGAAGGUACAUGAGGAUCACCCAUGUUAAUGCAAAGCGAAUAAGCGACC”, the “apparent Kd” value under setting [1] worked out at 15.5 nM and the “apparent Kd” value under setting [2] was found to be 19.6 nM.
For the sequence “UGGUAUUAGGGAGGAUAUGGGAAGAUACAUGAGGAUCACCCAUGUUUAAGAAUGCCGAGAGGCAACUAGAAGGCCCUAGUACCU”, the “apparent Kd” value worked out at 500 nM under setting [3] and 20.3 nM under setting [4].
In the case of “GUGGAGUACGUAGGAUAUGUAGGAUAUUCCUACAUGAGGAUCACCCAUGUUUACAUGGAAGAAGGACAGAAGGACGUGCUCCAG”, the “apparent Kd” value is, setting by setting: under setting [3], 1430 nM; under setting [4], 14.3 nM.
“ACGCAUUGCCUUUGGUAGUGCGUUACAUGAGGAUCACCCAUGUAGGAUAUGGUAGGCAAAGCUUACCAGAAGGACAUGAUAAUU”: the “apparent Kd” value was 49.5 nM under setting [1] and 238 nM under setting [2].
For “AUAUAAUAUCAGGAUAUGACUAGCCUCGGCUAGUCAGAAGGGAUGACAUGAGGAUCACCCAUGUGAUCAUAUAU” the same measures were 32.8 nM and 156 nM.
The corresponding values for “UUGAGGUCAGGAUAUGCAUGGCGGGACUUGCGUCGUGGCGUGGAGAAGGGACAUGAGGAUCACCCAUGUGGAGG” are 129 nM and 94.9 nM.
As for “CAGCUCUGAGGAUAUCCAUCCUCCUACAUGAGGAUCACCCAUGUUUCCCUCUGGGUUUUCGGAGAAGGCAGUUUUU”, the “apparent Kd” value reads like this: under setting [1], 248 nM; under setting [2], 425 nM.
The corresponding values for “AUCAUCCUAGGAUAUACAUGGAUAUACAUUCAUGUGGACCUACAUGAGGAUCACCCAUGUAGAAGGAGGAUGAU” are 33.4 nM and 88.8 nM.
For the sequence “AGUGUUGGAGGAUAUACAUGAGGAUCACCCAUGUACAUCACACAGUAUAUGAAACCAUGUAGAAGGCCAAUACA”, the “apparent Kd” value worked out at 55.8 nM under setting [1] and 73.8 nM under setting [2].
In the case of “GCCUGCUGGCAAGGAUAUUCUGUGCGGUUCCGGCUCGUGUCUGUUACAUGAGGAUCACCCAUGUGGGAGAAGGUGUCUGUGGCC”, the “apparent Kd” value under setting [1] stood at 6.21 nM and the “apparent Kd” value under setting [2] came out at 5.88 nM.
Regarding “AAAUUUAACGAAGGAUAUACUAACAUGAGGAUCACCCAUGUGUGCUUCGUGUUGCUGAAAUUCGGGUAGAAGGUCGUAUACAUA”, the “apparent Kd” value came out at 54.8 nM under setting [1] and 145 nM under setting [2].
The corresponding values for “AGUUUUUAUGUCAGGAUAUCAGUAGGUCUCCCGGAUGAGAAGGGACAUGAGGAUCACCCAUGUAACCAAAGAGC” are 15.6 nM and 18.5 nM.
Take “CAGCGAAAGCUGAAUCUGUAGAGAGAGGAUAUACGUCAUAAGGUGCAUACAUGAGGAUCACCCAUGUAGAAGGCUCUCUACAGU”: the “apparent Kd” value runs as follows: under setting [1], 25.3 nM; under setting [2], 603 nM.
“GGGUGGCGUAUAGGAUAUAUGGUACAUGAGGAUCACCCAUGUACAUAUGAUGUUCAUGUUUGUGUAUAGAAGGAUACGUCGGGA”: the “apparent Kd” value is, setting by setting: under setting [3], 9.44 nM; under setting [4], 8.86 nM.
Take “AGCUACGUUUCGUAGCAGUGUCAUCGAGAAGGCUCAUAAACAUGAGGAUCACCCAUGUAUUCAUGGGAGGAUAUCGAUGAUACA”: the “apparent Kd” value reads like this: under setting [3], 32.2 nM; under setting [4], 6.04 nM.
For “GACGGAUGUAUAGGAUAUGCUGAGGAAUACUCAGCAGAAGGAUACAUGAGGAUCACCCAUGUAAUAAUAAUAAUAAUAACCGUC”, the “apparent Kd” value turned out to be 12.4 nM under setting [1] and 27.5 nM under setting [2].
With “AGUAACAGAGGAUAUACUGUUUUAUGUGUUUGUUAUUUUAAACAUGAGGAUCACCCAUGUAGAAGGCUGAAUGA”, the “apparent Kd” value under setting [1] came out at 27.1 nM and the “apparent Kd” value under setting [2] is 25.3 nM.
In the case of “GAGUGGAAGGCCGCUACAUGAGGAUCACCCAUGUGCUAAGCACAGGAUAUCGCGCUAGCCCGGCGCGAGAAGGGUGACGGCCUG”, the “apparent Kd” value reads like this: under setting [3], 674 nM; under setting [4], 339 nM.
“UUGCUCGUGUGAGGAUAUGCCGCCGUUUCGGCUGCAGAAGGUACUUUAAUACAUGAGGAUCACCCAUGUCUCUGUUGUUUCGUG”: the “apparent Kd” value by setting is: under setting [3], 26.5 nM; under setting [4], 26.9 nM.
As to “UGACUGAUAUAGAAGGGUAUGUGGGAAUUACAUGAGGAUCACCCAUGUUUUAUAGGAUAUGUAUAUAGAAUUUAAUCAAGUUUA”, the “apparent Kd” value stood at 40.5 nM under setting [1] and 37.1 nM under setting [2].
As to “AAAACAUGAGGAUCACCCAUGUAAAGAUCGGUUAAUAGAGGUGAGGAUAUACGAACUUUUGGGUAGUAGAAGGCACUGGGUACA”, the “apparent Kd” value by setting is: under setting [3], 58.1 nM; under setting [4], 44 nM.
For “CCCGUGUGAGGAUAUCGUUCGCUUGGCGUUUGUCGGGUGGGCGAGAAGGUACAUGAGGAUCACCCAUGUGCGGG”, the “apparent Kd” value turned out to be 172 nM under setting [1] and 422 nM under setting [2].
The corresponding values for “GGAUCGAAUGUGAGGAUAUGCUGGUCCUUGGAUCAGCAGAAGGCACAUGAGGAUCACCCAUGUGUUCCCGGUCC” are 79.5 nM and 716 nM.
As for “AGGAUACACCAGAAGGACAUGAGGAUCACCCAUGUAGGAUAUGGGUACGCCGACAUUAGUCUGCUCUCGGUAGACUUUCCUGAU”, the “apparent Kd” value came to 75.1 nM under setting [3] and 10.4 nM under setting [4].
“GGGAAGGGCGGAGGAUAUCGACAUGAGGAUCACCCAUGUAUCACCCAUGUAUGAGAAGGUUGGAAGGAUUAAAACGUGAGGGUC”: the “apparent Kd” value under setting [1] was found to be 57.6 nM and the “apparent Kd” value under setting [2] was 44.3 nM.
As for “UAAUCUCAGAUAGGAUAUAUAGGAUAACUUAAGACCUAACAUGAGGAUCACCCAUGUGAUUAUUCGUAGAAGGAUCAUUGAACU”, the “apparent Kd” value is 254 nM under setting [3] and 251 nM under setting [4].
Turning to “UUAAAUCAUGUAGGAUAUGCAUGGCGAAGCUACGCAGAAGGACAUGAGGAUCACCCAUGUUAUAGGUACCCAGUUCGGUGCCAA”, the “apparent Kd” value by setting is: under setting [1], 115 nM; under setting [2], 200 nM.
In the case of “CCGGAUAUGCAGGAUAUCGAAUCGGAAACGAUUCGAGAAGGGUAUACAUGAGGAUCACCCAUGUGUCCUACCGG”, the “apparent Kd” value was 24.9 nM under setting [1] and 31.6 nM under setting [2].
Turning to “AACGACUUAGGAUAUACAUGAGGAUCACCCAUGUUCAAAUCGUGGGUCAGGUGAGAAGGUAGAAGGAAGUCACU”, the “apparent Kd” value amounted to 33.6 nM under setting [1] and 93.7 nM under setting [2].
For the sequence “GGAUAGAUGAAGGGCGAACGCGCACAUGAGGAUCACCCAUGUAGAAGGCGGUCCGCAACGCGGAUCGAGGAUAUAUAGUAUACG”, the “apparent Kd” value by setting is: under setting [1], 18.4 nM; under setting [2], 16.8 nM.
The corresponding values for “UCGCUGCGAGGAUAUACGUGCGCGCGCGCGCGCGCGCGCGUACAUGAGGAUCACCCAUGUAGAAGGCGCGCUGC” are 17.1 nM and 17.1 nM.
